# Assay results reported in ChEMBL document CHEMBL3585281, “Antibacterial Labdane Diterpenoids from Vitex vestita” (2015).
# Key:
# Format in all cases: functional
# [1] = test system: Enterococcus durans; assay: Antibacterial activity against Enterococcus durans CIP 104999 after 18 hrs by agar dilution method; conditions: CIP 104999, 18 h
# Procedure, shortened: (§1)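 Agar-dilution MIC against Gram-positive strains. Compounds in DMSO, geometric dilutions giving final 100−0.75 mg/L in Mueller Hinton agar. Strains grown 18 h at 37 °C in trypticase soy broth, diluted in sterile water, spotted by Steers inoculator (about 1000 UFC/spot). Plates incubated 18 h at 37 °C; DMSO blank; ofloxacin positive control. MIC = lowest concentration with no visible growth.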
# [2] = test system: Listeria monocytogenes; assay: Antibacterial activity against Listeria monocytogenes N851 after 18 hrs by agar dilution method; conditions: N851, 18 h; procedure, shortened: as §1
# [3] = test system: Staphylococcus aureus; assay: Antibacterial activity against Staphylococcus aureus CIP 483 after 18 hrs by agar dilution method; conditions: CIP 483, 18 h; procedure, shortened: as §1
# [4] = test system: Corynebacterium striatum; assay: Antibacterial activity against Corynebacterium striatum N840 after 18 hrs by agar dilution method; conditions: N840, 18 h; procedure, shortened: as §1
# [5] = test system: Enterococcus casseliflavus; assay: Antibacterial activity against Enterococcus casseliflavus N487 after 18 hrs by agar dilution method; conditions: N487, 18 h; procedure, shortened: as §1
# [6] = test system: HCT-116; assay: Cytotoxicity against human HCT116 cells assessed as growth inhibition at 10^-6 M after 72 hrs by MTS assay relative to control; conditions: HCT-116, 72 h, read-out: GI
# Procedure, shortened: (§2)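 Cells from ATCC; HCT-116 grown in RPMI 1640 and MRC5 in DMEM, each with 10% FCS and 1% glutamine, 37 °C, 5% CO2. Seeded at 2.5 × 10^3 cells/well, cultured 24 h, then exposed to compounds at 1 and 10 μM final for 72 h. MTS read-out, absorbance 490 nm; percent index from treated/control OD490 × 100, three experiments.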
# [7] = test system: Enterococcus gallinarum; assay: Antibacterial activity against Enterococcus gallinarum N489 after 18 hrs by agar dilution method; conditions: N489, 18 h; procedure, shortened: as §1
# [8] = test system: Listeria innocua; assay: Antibacterial activity against Listeria innocua E044 after 18 hrs by agar dilution method; conditions: E044, 18 h; procedure, shortened: as §1
# [9] = test system: Enterococcus faecium; assay: Antibacterial activity against Enterococcus faecium N490 after 18 hrs by agar dilution method; conditions: N490, 18 h; procedure, shortened: as §1
# [10] = test system: Staphylococcus saprophyticus; assay: Antibacterial activity against Staphylococcus saprophyticus E260 after 18 hrs by agar dilution method; conditions: E260, 18 h; procedure, shortened: as §1
# [11] = test system: Enterococcus gallinarum; assay: Antibacterial activity against Enterococcus gallinarum CIP 105985 after 18 hrs by agar dilution method; conditions: CIP 105985, 18 h; procedure, shortened: as §1
# [12] = test system: MRC5; assay: Cytotoxicity against human MRC5 cells assessed as growth inhibition at 10^-5 M after 72 hrs by MTS assay relative to control; conditions: MRC5, 72 h, read-out: GI; procedure, shortened: as §2
# [13] = test system: Enterococcus avium; assay: Antibacterial activity against Enterococcus avium CIP 104053 after 18 hrs by agar dilution method; conditions: CIP 104053, 18 h; procedure, shortened: as §1
# [14] = test system: Bacillus cereus; assay: Antibacterial activity against Bacillus cereus N190 after 18 hrs by agar dilution method; conditions: N190, 18 h; procedure, shortened: as §1
# [15] = test system: Listeria monocytogenes; assay: Antibacterial activity against Listeria monocytogenes CIP 103575 after 18 hrs by agar dilution method; conditions: CIP 103575, 18 h; procedure, shortened: as §1
# [16] = test system: Enterococcus hirae; assay: Antibacterial activity against Enterococcus hirae CIP 5855 after 18 hrs by agar dilution method; conditions: CIP 5855, 18 h; procedure, shortened: as §1
# [17] = test system: Staphylococcus intermedius; assay: Antibacterial activity against Staphylococcus intermedius N987 after 18 hrs by agar dilution method; conditions: N987, 18 h; procedure, shortened: as §1
# [18] = test system: Listeria monocytogenes; assay: Antibacterial activity against Listeria monocytogenes N783 after 18 hrs by agar dilution method; conditions: N783, 18 h; procedure, shortened: as §1
# [19] = test system: Staphylococcus aureus; assay: Antibacterial activity against Staphylococcus aureus CIP 7625 after 18 hrs by agar dilution method; conditions: CIP 7625, 18 h; procedure, shortened: as §1
# [20] = test system: Enterococcus gallinarum; assay: Antibacterial activity against Enterococcus gallinarum N492 after 18 hrs by agar dilution method; conditions: N492, 18 h; procedure, shortened: as §1
# [21] = test system: Enterococcus faecalis; assay: Antibacterial activity against Enterococcus faecalis CIP 104676 after 18 hrs by agar dilution method; conditions: CIP 104676, 18 h; procedure, shortened: as §1
# [22] = test system: Staphylococcus epidermidis; assay: Antibacterial activity against Staphylococcus epidermidis CIP 53124 after 18 hrs by agar dilution method; conditions: CIP 53124, 18 h; procedure, shortened: as §1
# [23] = test system: Enterococcus faecium; assay: Antibacterial activity against Enterococcus faecium N733 after 18 hrs by agar dilution method; conditions: N733, 18 h; procedure, shortened: as §1
# [24] = test system: Bacillus cereus; assay: Antibacterial activity against Bacillus cereus N258 after 18 hrs by agar dilution method; conditions: N258, 18 h; procedure, shortened: as §1
# [25] = test system: Staphylococcus aureus; assay: Antibacterial activity against Staphylococcus aureus ATCC 25923 after 18 hrs by agar dilution method; conditions: ATCC 25923, 18 h; procedure, shortened: as §1
# [26] = test system: Staphylococcus haemolyticus; assay: Antibacterial activity against Staphylococcus haemolyticus CIP 8156 after 18 hrs by agar dilution method; conditions: CIP 8156, 18 h; procedure, shortened: as §1
# [27] = test system: Enterococcus faecalis; assay: Antibacterial activity against Enterococcus faecalis N518 after 18 hrs by agar dilution method; conditions: N518, 18 h; procedure, shortened: as §1
# [28] = test system: Bacillus cereus; assay: Antibacterial activity against Bacillus cereus N349 after 18 hrs by agar dilution method; conditions: N349, 18 h; procedure, shortened: as §1
# [29] = test system: Staphylococcus aureus; assay: Antibacterial activity against Staphylococcus aureus CIP 53154 after 18 hrs by agar dilution method; conditions: CIP 53154, 18 h; procedure, shortened: as §1
# [30] = test system: Bacillus spizizenii; assay: Antibacterial activity against Bacillus subtilis ATCC 6633 after 18 hrs by agar dilution method; conditions: ATCC 6633, 18 h; procedure, shortened: as §1
# [31] = test system: Staphylococcus saprophyticus; assay: Antibacterial activity against Staphylococcus saprophyticus CIP 76125 after 18 hrs by agar dilution method; conditions: CIP 76125, 18 h; procedure, shortened: as §1
# [32] = test system: Enterococcus faecalis; assay: Antibacterial activity against Enterococcus faecalis N520 after 18 hrs by agar dilution method; conditions: N520, 18 h; procedure, shortened: as §1
# [33] = test system: Staphylococcus aureus; assay: Antibacterial activity against Staphylococcus aureus CRBIP 2121 after 18 hrs by agar dilution method; conditions: CRBIP 2121, 18 h; procedure, shortened: as §1
# [34] = test system: Mammaliicoccus sciuri; assay: Antibacterial activity against Staphylococcus sciuri N993 after 18 hrs by agar dilution method; conditions: N993, 18 h; procedure, shortened: as §1
# [35] = test system: Enterococcus faecium; assay: Antibacterial activity against Enterococcus faecium CIP 103014 after 18 hrs by agar dilution method; conditions: CIP 103014, 18 h; procedure, shortened: as §1
# [36] = test system: Staphylococcus aureus; assay: Antibacterial activity against Staphylococcus aureus ATCC 9144 oxford after 18 hrs by agar dilution method; procedure, shortened: as §1
# [37] = test system: Streptococcus agalactiae; assay: Antibacterial activity against Streptococcus agalactiae CIP 103227 after 18 hrs by agar dilution method; conditions: ATCC 13813, 18 h; procedure, shortened: as §1
# [38] = test system: Staphylococcus aureus; assay: Antibacterial activity against Staphylococcus aureus CIP 53156 after 18 hrs by agar dilution method; conditions: CIP 53156, 18 h; procedure, shortened: as §1
# [39] = test system: Enterococcus faecium; assay: Antibacterial activity against Enterococcus faecium CIP 107387 after 18 hrs by agar dilution method; conditions: CIP 107387, 18 h; procedure, shortened: as §1
# [40] = test system: Staphylococcus lugdunensis; assay: Antibacterial activity against Staphylococcus lugdunensis ATCC 43809 after 18 hrs by agar dilution method; conditions: ATCC 43809, 18 h; procedure, shortened: as §1
# [41] = test system: Listeria monocytogenes; assay: Antibacterial activity against Listeria monocytogenes N836 after 18 hrs by agar dilution method; conditions: N836, 18 h; procedure, shortened: as §1
# [42] = test system: Enterococcus faecalis; assay: Antibacterial activity against Enterococcus faecalis N491 after 18 hrs by agar dilution method; conditions: N491, 18 h; procedure, shortened: as §1
# [43] = test system: Enterococcus casseliflavus; assay: Antibacterial activity against Enterococcus casseliflavus CIP 103018 after 18 hrs by agar dilution method; conditions: CIP 103018, 18 h; procedure, shortened: as §1
# [44] = test system: Enterococcus faecium; assay: Antibacterial activity against Enterococcus faecium N507 after 18 hrs by agar dilution method; conditions: N507, 18 h; procedure, shortened: as §1
# [45] = test system: MRC5; assay: Cytotoxicity against human MRC5 cells assessed as growth inhibition at 10^-6 M after 72 hrs by MTS assay relative to control; conditions: MRC5, 72 h, read-out: GI; procedure, shortened: as §2
# [46] = test system: Staphylococcus aureus; assay: Antibacterial activity against Staphylococcus aureus CIP 5710 after 18 hrs by agar dilution method; conditions: CIP 5710, 18 h; procedure, shortened: as §1
# [47] = test system: HCT-116; assay: Cytotoxicity against human HCT116 cells assessed as growth inhibition at 10^-5 M after 72 hrs by MTS assay relative to control; conditions: HCT-116, 72 h, read-out: GI; procedure, shortened: as §2
# [48] = test system: Enterococcus faecalis; assay: Antibacterial activity against Enterococcus faecalis CIP 103214 after 18 hrs by agar dilution method; conditions: CIP 103214, 18 h; procedure, shortened: as §1
# [49] = test system: Bacillus cereus; assay: Antibacterial activity against Bacillus cereus CIP 6624 after 18 hrs by agar dilution method; conditions: CIP 6624, 18 h; procedure, shortened: as §1
# [50] = test system: Enterococcus faecium; assay: Antibacterial activity against Enterococcus faecium N823 after 18 hrs by agar dilution method; conditions: N823, 18 h; procedure, shortened: as §1
smiles,measurement,setting,value
C=C(CC(=O)O)C(=O)C[C@H]1C(=C)CC[C@H]2C(C)(C)CCC[C@]12C,MIC,[1],> 158 µM
same,MIC,[2],158 µM
same,MIC,[3],158 µM
same,MIC,[4],158 µM
same,MIC,[5],> 158 µM
same,inhibition of growth at 1 µM,[6],0%
same,MIC,[7],158 µM
same,MIC,[8],158 µM
same,MIC,[9],158 µM
same,MIC,[10],158 µM
same,MIC,[11],> 158 µM
same,inhibition of growth at 10 µM,[12],25%
same,MIC,[13],> 158 µM
same,MIC,[14],25 µM
same,MIC,[15],158 µM
same,MIC,[16],> 158 µM
same,MIC,[17],100 µM
same,MIC,[18],158 µM
same,MIC,[19],158 µM
same,MIC,[20],> 158 µM
same,MIC,[21],> 158 µM
same,MIC,[22],158 µM
same,MIC,[23],> 158 µM
same,MIC,[24],50 µM
same,MIC,[25],158 µM
same,MIC,[26],158 µM
same,MIC,[27],> 158 µM
same,MIC,[28],50 µM
same,MIC,[29],158 µM
same,MIC,[30],100 µM
same,MIC,[31],158 µM
same,MIC,[32],> 158 µM
same,MIC,[33],100 µM
same,MIC,[34],158 µM
same,MIC,[35],> 158 µM
same,MIC,[36],158 µM
same,MIC,[37],100 µM
same,MIC,[38],158 µM
same,MIC,[39],> 158 µM
same,MIC,[40],158 µM
same,MIC,[41],> 158 µM
same,MIC,[42],> 158 µM
same,MIC,[43],> 158 µM
same,MIC,[44],> 158 µM
same,inhibition of growth at 1 µM,[45],22%
same,MIC,[46],100 µM
same,inhibition of growth at 10 µM,[47],46%
same,MIC,[48],> 158 µM
same,MIC,[49],50 µM
same,MIC,[50],> 158 µM
